Data: ChEMBL document CHEMBL1129348, “Effects of modifications of residues in position 3 of dynorphin A(1-11)-NH2 on kappa receptor selectivity and potency” (J Med Chem, 1996)

Assays:
Cavia porcellus [1] = species on record: Cavia porcellus; assay: Compound was evaluated for its ability to inhibit the electrically evoked contraction of the guinea pig ileum(GPI).at concentration of 60 uM; assay type: functional
[2] = target: Kappa-type opioid receptor (Cavia porcellus, UniProt P41144); assay: Inhibition of binding [3H][…] at Opioid receptor kappa 1 of guinea pig brain membrane (GPB) homogenates.
Method in brief: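 Whole-brain membranes from adult male guinea pigs (200–400 g) were used. Mean ± SEM of three or more independent measurements.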

Mu-type opioid receptor = Mu-type opioid receptor (Cavia porcellus, UniProt P97266); assay: Inhibition of binding [3H]DAMGO at Opioid receptor mu 1 of guinea pig brain membrane (GPB) homogenates.
Method in brief: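 Membranes from whole brains of adult male guinea pigs (200–400 g). Displacement of [3H]DAMGO at 1.0 nM for mu sites, with 180 min incubation. Values come from at least three independent measurements and are given as mean ± SEM.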

[3] = Ratio between IC50 of GPI and GPB; assay type: functional
[4] = test system: Opioid receptors mu & kappa (Cavia porcellus); assay: Selectivity ratio between mu and kappa opioid receptor from guinea pig brain homogenate
[5] = test system: Opioid receptors delta & kappa (Cavia porcellus); assay: Selectivity ratio between delta and kappa opioid receptor from guinea pig brain homogenate
Cavia porcellus [6] = species on record: Cavia porcellus; assay: Evaluated for its ability to inhibit the electrically evoked contraction of the guinea pig ileum(GPI).; assay type: functional
Method in brief: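 Strips of guinea pig ileum longitudinal muscle–myenteric plexus were electrically stimulated and inhibition of contraction was recorded. IC50 and its standard error came from fitting mean data to the Hill equation by nonlinear least squares. Selected analogues were retested with 1000 nM CTAP as mu antagonist to look for a shift.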

Cavia porcellus [7] = species on record: Cavia porcellus; assay: Ability to inhibit the electrically evoked contraction of the guinea pig ileum(GPI).at concentration of 30 uM; assay type: functional
[8] = target: Delta-type opioid receptor (Mus musculus) (UniProt P32300); assay: Agonistic activity towards Opioid receptor delta 1 was determined by evaluating the inhibitory activity towards electrically stimulated mouse vas deferens; conditions: concentration not given here
Cavia porcellus [9] = species on record: Cavia porcellus; assay: Ability to inhibit the electrically evoked contraction of the guinea pig ileum(GPI)at concentration of 30 uM; assay type: functional
Cavia porcellus [10] = species on record: Cavia porcellus; assay: Ability to inhibit the electrically evoked contraction of the guinea pig ileum(GPI).at concentration of 60 uM; assay type: functional

Chain of Mu-type opioid receptor (P97266 whole entry): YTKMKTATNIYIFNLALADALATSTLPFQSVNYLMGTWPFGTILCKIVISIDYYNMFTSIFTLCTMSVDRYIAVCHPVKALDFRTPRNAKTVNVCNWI
Chain of Kappa-type opioid receptor (P41144 whole entry): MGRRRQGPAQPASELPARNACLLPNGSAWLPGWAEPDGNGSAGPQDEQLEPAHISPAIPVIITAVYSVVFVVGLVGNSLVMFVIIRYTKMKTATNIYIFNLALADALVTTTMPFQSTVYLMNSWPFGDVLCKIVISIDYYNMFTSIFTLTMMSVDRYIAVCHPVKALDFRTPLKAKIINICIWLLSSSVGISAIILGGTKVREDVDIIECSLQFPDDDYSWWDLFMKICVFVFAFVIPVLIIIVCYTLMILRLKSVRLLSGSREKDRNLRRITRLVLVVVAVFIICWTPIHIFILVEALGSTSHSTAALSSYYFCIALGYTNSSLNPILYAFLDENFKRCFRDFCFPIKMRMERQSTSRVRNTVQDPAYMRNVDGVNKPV
Chain of Delta-type opioid receptor (Mus musculus) (P32300 whole entry, looked up): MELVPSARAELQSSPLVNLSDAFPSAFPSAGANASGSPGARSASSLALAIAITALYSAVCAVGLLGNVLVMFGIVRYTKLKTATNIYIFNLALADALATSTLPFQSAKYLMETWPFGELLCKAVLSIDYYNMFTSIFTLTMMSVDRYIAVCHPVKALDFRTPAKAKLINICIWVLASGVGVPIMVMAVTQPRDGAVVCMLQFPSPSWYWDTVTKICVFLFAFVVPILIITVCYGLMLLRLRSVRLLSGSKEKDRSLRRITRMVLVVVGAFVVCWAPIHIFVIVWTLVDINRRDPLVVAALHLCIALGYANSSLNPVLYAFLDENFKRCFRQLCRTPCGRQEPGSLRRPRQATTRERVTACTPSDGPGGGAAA

`CC[C@@H](C)[C@@H](NC(=O)CNC(=O)[C@@H](N)Cc1ccc(O)cc1)C(=O)N[C@@H](Cc1ccccc1)C(=O)N[C@@H](CC(C)C)C(=O)N[C@@H](CCCN=C(N)N)C(=O)N[C@@H](CCCN=C(N)N)C(=O)N[C@H](C(=O)N[C@@H](CCCN=C(N)N)C(=O)N1CCC[C@H]1C(=O)N[C@@H](CCCCN)C(N)=O)[C@@H](C)CC` gave an Inhibition (Cavia porcellus [1]) of 5.7%, an IC50 [2] of 55 nM and an IC50 (Mu-type opioid receptor) of 1030 nM. The Ratio [3] was greater than 1100, the Ratio [4] was 19 and the Ratio [5] was 260.

With `CC[C@H](C)[C@H](NC(=O)CNC(=O)[C@@H](N)Cc1ccc(O)cc1)C(=O)N[C@@H](Cc1ccccc1)C(=O)N[C@@H](CC(C)C)C(=O)N[C@@H](CCCN=C(N)N)C(=O)N[C@@H](CCCN=C(N)N)C(=O)N[C@H](C(=O)N[C@@H](CCCN=C(N)N)C(=O)N1CCC[C@H]1C(=O)N[C@@H](CCCCN)C(N)=O)[C@@H](C)CC` the IC50 (Cavia porcellus [6]) was 460 nM, the IC50 [2] was 40 nM and the IC50 (Mu-type opioid receptor) was 860 nM. The Ratio [3] was 12 and the Ratio [4] was 22.

`CC[C@H](C)[C@H](NC(=O)[C@H](CCCN=C(N)N)NC(=O)[C@H](CCCN=C(N)N)NC(=O)[C@H](CC(C)C)NC(=O)[C@H](Cc1ccccc1)NC(=O)[C@@H](Cc1ccccc1)NC(=O)CNC(=O)[C@@H](N)Cc1ccc(O)cc1)C(=O)N[C@@H](CCCN=C(N)N)C(=O)N1CCC[C@H]1C(=O)N[C@@H](CCCCN)C(N)=O` gave an IC50 (Cavia porcellus [6]) of 370 nM, an IC50 [2] of 5.9 nM and an IC50 (Mu-type opioid receptor) of 86 nM. The Ratio [3] was 62, the Ratio [4] was 15 and the Ratio [5] was 125.

Work on `CC[C@H](C)[C@H](NC(=O)[C@H](CCCN=C(N)N)NC(=O)[C@H](CCCN=C(N)N)NC(=O)[C@H](CC(C)C)NC(=O)[C@H](Cc1ccccc1)NC(=O)[C@H](CCCCN)NC(=O)CNC(=O)[C@@H](N)Cc1ccc(O)cc1)C(=O)N[C@@H](CCCN=C(N)N)C(=O)N1CCC[C@H]1C(=O)N[C@@H](CCCCN)C(N)=O` yielded an inhibition at 30 µM (Cavia porcellus [7]) of 15.6%, an IC50 [2] of 240 nM and an IC50 (Mu-type opioid receptor) of 7400 nM. The Ratio [3] was greater than 120, the Ratio [4] was 31 and the Ratio [5] was greater than 330. For the same molecule, the inhibition [8] was 30%.

For `CC[C@H](C)[C@H](NC(=O)[C@H](CCCN=C(N)N)NC(=O)[C@H](CCCN=C(N)N)NC(=O)[C@H](CC(C)C)NC(=O)[C@H](Cc1ccccc1)NC(=O)[C@@H](NC(=O)CNC(=O)[C@@H](N)Cc1ccc(O)cc1)[C@@H](C)c1c(C)cccc1C)C(=O)N[C@@H](CCCN=C(N)N)C(=O)N1CCC[C@H]1C(=O)N[C@@H](CCCCN)C(N)=O`, the IC50 (Cavia porcellus [6]) was 40800 nM, the IC50 [2] was 113 nM and the IC50 (Mu-type opioid receptor) was 2800 nM. The Ratio [3] was 360.

With `CC[C@H](C)[C@H](NC(=O)[C@H](CCCN=C(N)N)NC(=O)[C@H](CCCN=C(N)N)NC(=O)[C@H](CC(C)C)NC(=O)[C@H](Cc1ccccc1)NC(=O)[C@@H](CCCCN)NC(=O)CNC(=O)[C@@H](N)Cc1ccc(O)cc1)C(=O)N[C@@H](CCCN=C(N)N)C(=O)N1CCC[C@H]1C(=O)N[C@@H](CCCCN)C(N)=O` the IC50 (Cavia porcellus [6]) was 21000 nM, the Ratio [3] was 55 and the Ratio [4] was 5. For the same molecule, the Ratio [5] was 42.

`CC[C@H](C)[C@H](NC(=O)[C@H](CCCNC(=N)N)NC(=O)[C@H](CCCNC(=N)N)NC(=O)[C@H](CC(C)C)NC(=O)[C@H](Cc1ccccc1)NC(=O)[C@@H](CCCCN)NC(=O)CNC(=O)[C@@H](N)Cc1ccc(O)cc1)C(=O)N[C@@H](CCCNC(=N)N)C(=O)N1CCC[C@H]1C(=O)N[C@@H](CCCCN)C(N)=O` showed an IC50 [2] of 380 nM and an IC50 (Mu-type opioid receptor) of 1900 nM.

With `CC[C@H](C)[C@H](NC(=O)[C@H](CCCN=C(N)N)NC(=O)[C@H](CCCN=C(N)N)NC(=O)[C@H](CC(C)C)NC(=O)[C@H](Cc1ccccc1)NC(=O)[C@H](Cc1ccc(O)cc1)NC(=O)CNC(=O)[C@@H](N)Cc1ccc(O)cc1)C(=O)N[C@@H](CCCN=C(N)N)C(=O)N1CCC[C@H]1C(=O)N[C@@H](CCCCN)C(N)=O` the IC50 (Cavia porcellus [6]) was 220 nM, the IC50 [2] was 8.9 nM and the IC50 (Mu-type opioid receptor) was 290 nM. For the same molecule, the Ratio [3] was 25.

In the case of `CC[C@H](C)[C@H](NC(=O)[C@H](CCCN=C(N)N)NC(=O)[C@H](CCCN=C(N)N)NC(=O)[C@H](CC(C)C)NC(=O)[C@H](Cc1ccccc1)NC(=O)[C@@H](CCC(=O)O)NC(=O)CNC(=O)[C@@H](N)Cc1ccc(O)cc1)C(=O)N[C@@H](CCCN=C(N)N)C(=O)N1CCC[C@H]1C(=O)N[C@@H](CCCCN)C(N)=O`, the IC50 (Cavia porcellus [6]) is reported as 5700 nM, the Ratio [3] is reported as 5 and the Ratio [4] is reported as 2.3. The Ratio [5] was 12.

Molecule `CC[C@H](C)[C@H](NC(=O)[C@H](CCCN=C(N)N)NC(=O)[C@H](CCCN=C(N)N)NC(=O)[C@H](CC(C)C)NC(=O)[C@H](Cc1ccccc1)NC(=O)[C@H](CCC(=O)O)NC(=O)CNC(=O)[C@@H](N)Cc1ccc(O)cc1)C(=O)N[C@@H](CCCN=C(N)N)C(=O)N1CCC[C@H]1C(=O)N[C@@H](CCCCN)C(N)=O` has an inhibition at 30 µM (Cavia porcellus [9]) of 48%, an IC50 [2] of 150 nM and an IC50 (Mu-type opioid receptor) of 6600 nM. It also gave a Ratio [3] greater than 200, a Ratio [4] of 44 and a Ratio [5] of 20.

For `CC[C@H](C)[C@H](NC(=O)[C@H](CCCN=C(N)N)NC(=O)[C@H](CCCN=C(N)N)NC(=O)[C@H](CC(C)C)NC(=O)[C@H](Cc1ccccc1)NC(=O)[C@@H](Cc1ccc(O)cc1)NC(=O)CNC(=O)[C@@H](N)Cc1ccc(O)cc1)C(=O)N[C@@H](CCCN=C(N)N)C(=O)N1CCC[C@H]1C(=O)N[C@@H](CCCCN)C(N)=O`, the inhibition at 60 µM (Cavia porcellus [10]) was 41.7%, the IC50 [2] was 23.1 nM and the IC50 (Mu-type opioid receptor) was 650 nM. The Ratio [3] was greater than 2600.

`CC[C@H](C)[C@H](NC(=O)[C@H](CCCN=C(N)N)NC(=O)[C@H](CCCN=C(N)N)NC(=O)[C@H](CC(C)C)NC(=O)[C@H](Cc1ccccc1)NC(=O)CNC(=O)CNC(=O)[C@@H](N)Cc1ccc(O)cc1)C(=O)N[C@@H](CCCN=C(N)N)C(=O)N1CCC[C@H]1C(=O)N[C@@H](CCCCN)C(N)=O` showed an IC50 (Cavia porcellus [6]) of 1 nM.

`CC[C@H](C)[C@H](NC(=O)[C@H](CCCN=C(N)N)NC(=O)[C@H](CCCN=C(N)N)NC(=O)[C@H](CC(C)C)NC(=O)[C@H](Cc1ccccc1)NC(=O)[C@H](NC(=O)CNC(=O)[C@@H](N)Cc1ccc(O)cc1)[C@@H](C)c1ccccc1)C(=O)N[C@@H](CCCN=C(N)N)C(=O)N1CCC[C@H]1C(=O)N[C@@H](CCCCN)C(N)=O` showed an IC50 (Cavia porcellus [6]) of 2800 nM, an IC50 [2] of 6 nM and an IC50 (Mu-type opioid receptor) of 112 nM. It also gave a Ratio [3] of 467, a Ratio [4] of 20 and a Ratio [5] of 112.

Work on `CC[C@H](C)[C@H](NC(=O)[C@H](CCCN=C(N)N)NC(=O)[C@H](CCCN=C(N)N)NC(=O)[C@H](CC(C)C)NC(=O)[C@H](Cc1ccccc1)NC(=O)[C@H](Cc1ccccc1)NC(=O)CNC(=O)[C@@H](N)Cc1ccc(O)cc1)C(=O)N[C@@H](CCCN=C(N)N)C(=O)N1CCC[C@H]1C(=O)N[C@@H](CCCCN)C(N)=O` yielded an IC50 (Cavia porcellus [6]) of 1.1 nM, an IC50 [2] of 0.89 nM and an IC50 (Mu-type opioid receptor) of 27.1 nM. For the same molecule, the Ratio [3] was 1.2, the Ratio [4] was 30 and the Ratio [5] was 315.

In the case of `CC[C@H](C)[C@H](NC(=O)[C@H](CCCN=C(N)N)NC(=O)[C@H](CCCN=C(N)N)NC(=O)[C@H](CC(C)C)NC(=O)[C@H](Cc1ccccc1)NC(=O)[C@@H](NC(=O)CNC(=O)[C@@H](N)Cc1ccc(O)cc1)[C@@H](C)c1ccccc1)C(=O)N[C@@H](CCCN=C(N)N)C(=O)N1CCC[C@H]1C(=O)N[C@@H](CCCCN)C(N)=O`, the IC50 (Cavia porcellus [6]) is reported as 2190 nM, the IC50 [2] is reported as 121 nM and the IC50 (Mu-type opioid receptor) is reported as 1350 nM. The Ratio [3] was 18, the Ratio [4] was 11 and the Ratio [5] was 13.

`CC[C@H](C)[C@H](NC(=O)[C@H](CCCN=C(N)N)NC(=O)[C@H](CCCN=C(N)N)NC(=O)[C@H](CC(C)C)NC(=O)[C@H](Cc1ccccc1)NC(=O)[C@@H](CCCN=C(N)N)NC(=O)CNC(=O)[C@@H](N)Cc1ccc(O)cc1)C(=O)N[C@@H](CCCN=C(N)N)C(=O)N1CCC[C@H]1C(=O)N[C@@H](CCCCN)C(N)=O` showed a Ratio [3] greater than 260, a Ratio [4] of 22 and a Ratio [5] greater than 260.

With `CC[C@H](C)[C@H](NC(=O)[C@H](CCCNC(=N)N)NC(=O)[C@H](CCCNC(=N)N)NC(=O)[C@H](CC(C)C)NC(=O)[C@H](Cc1ccccc1)NC(=O)[C@@H](CCC(=O)O)NC(=O)CNC(=O)[C@@H](N)Cc1ccc(O)cc1)C(=O)N[C@@H](CCCNC(=N)N)C(=O)N1CCC[C@H]1C(=O)N[C@@H](CCCCN)C(N)=O` the IC50 [2] was 1100 nM and the IC50 (Mu-type opioid receptor) was 2500 nM.
